Screening results (PubChem BioAssay)
procasp3 activ = activators of human procaspase-3; recombinant procaspase-3 D3A, Ac-DEVD-pNA absorbance 405 nm; AID 463141; 330,000 compounds, 0.11% hits; activation, % at 8.5 µM;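 active means activation above the mean of all tested compounds plus 3 SD, cut at about 21% in these data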;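 further: 0% = DMSO alone and 100% = DMSO wells spiked with extra 5 µM PC-3 D3A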
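assay system = Procaspase-3 D3A mutant | signal = absorbance at 405 nm, 0 and 120 min | times = 1 h preincubation plus 2 h reaction at 25 °C | repeats = single replicate | read-out = % activation between DMSO and enzyme-spiked controls | medium = Zinc-free HEPES saline buffer with Triton X-100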
IDE inh = inhibitors of human insulin-degrading enzyme in cells; HEK cells, FAbetaB cleavage, fluorescence polarization; inhibition, % at 5.59 µM; 320,000 compounds, 0.41% hits;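 active means percent inhibition above the average of all tested compounds plus 3 SD, set per screening campaign, cut at about 16% in these data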;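 further: IDE supplied by intact live HEK cells; FP after avidin binding of uncleaved biotin substrate so inhibition keeps polarization high; 0% = DMSO wells and 100% = 60 µM reference IDE inhibitor Ii1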
procasp7 counter = counter-screen for procaspase-3 activators: activators of human procaspase-7 | AID 463210 | recombinant procaspase-7, Ac-DEVD-pNA absorbance 405 nm; D23A/D198A/D206A triple mutant, cannot self-cleave; scale: DMSO 0, 5 µM enzyme 100 | 330,000 compounds, 0.093% hits | P55210 | activation, % at 8.5 µM;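 active means percent activation above the screen-wide mean plus 3 SD, cut at about 25% in these data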
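buffer or medium = Zinc-free HEPES/NaCl buffer, pH 7.4 | material = Procaspase-7 triple mutant (PC-7 D3A) | input = 2 µM procaspase-7 mutant as dispensed | signal = Epi-absorbance of released pNA at 405 nm, two timepoints | timing = 1 h preincubation, 2 h reaction | replicates = singlicate compound testing | evaluation = % activation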
TPT1 inh = C. albicans TPT1 enzyme inhibition; recombinant caTPT1, FP RNA substrate dephosphorylation; inhibition, % at 5 µM; 300,000 compounds, 0.81% hits;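 active means inhibition above the mean of all tested compounds plus 3 SD, set per screening campaign, cut at about 24% in these data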;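 further: plate controls were DMSO alone for no effect and ferristatin control at 100 nM for full effect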
IDE cell activ = IDE (human) activation, cell-based. HEK cells, FAbeta-B cleavage, fluorescence polarization; 0% vehicle, 100% cell-free pure enzyme wells. activation, % at 5.96 µM. 340,000 compounds, 0.073% hits;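 active means activation above the mean of all tested compounds plus 3 SD, set per screening campaign, cut at about 17% in these data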
caTPT1 confirm = TPT1 (C. albicans) inhibition, confirmation | 2,400 compounds, 74% hits | shares compounds with TPT1 inh | AID 2149 | recombinant caTPT1, fluorescence polarization, RNase T1 coupled | inhibition, % at 5 µM;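 active means inhibition above the primary screen limit, the mean inhibition of all tested compounds plus 3 SD, cut at about 25% in these data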
RNase T1 inh = counter-screen for TPT1 inhibitors: inhibitors of Aspergillus oryzae RNase T1; shares compounds with TPT1 inh; RNase T1 cleavage, fluorescence polarization, 1536-well; inhibition, % at 5 µM; 2,400 compounds, 83% hits;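 active means inhibition above the solvent-only control well mean plus 3 SD, limit set per screening run, cut at about 23% in these data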;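 further: plate controls were DMSO wells with enzyme for no effect and wells without RNase T1 for full effect; inhibitors block cleavage so intact labeled substrate keeps polarization high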
Numbers without * were called inactive; x = no result shown. Hits are enriched below; roughly 1.2% of the tested compounds scored in any of these assays.

SMILES | procasp3 activ | IDE inh | procasp7 counter | TPT1 inh | IDE cell activ | caTPT1 confirm | RNase T1 inh
C=CCN1C(=O)/C(=C\C=C2\N(C)c3ccccc3C2(C)C)SC1=S | 0 | 2 | 18 | 116* | -10 | 120* | 115*
CCOC(=O)/C(C#N)=C\c1ccc(N2CCN(C/C=C/c3ccccc3)CC2)cc1 | -14 | 10 | -23 | 46* | -2 | 82* | 92*
CCCc1cc(-n2ccnc2)n2c(nc3ccccc32)c1C#N | -4 | 1 | -1 | 118* | -10 | 102* | 104*
COc1cc(/C=C2/C(=N)N3C(=NC2=O)SN=C3S(C)(=O)=O)ccc1OS(=O)(=O)c1ccccc1 | 1 | 3 | 1 | 28* | x | 16 | 23*
c1ccc(C2Oc3ccccc3C3CC(c4cccs4)=NN32)cc1 (stereo not drawn) | -23 | 6 | -64 | 49* | 2 | 57* | 69*
COC(=O)[C@@]12OC[C@]34[C@H]([C@@H](O)[C@@H]1O)[C@@]1(C)C(=O)C(O[C@@H]5OC(CO)[C@@H](O)[C@@H](O)[C@@H]5O)=C[C@@H](C)[C@@H]1C[C@H]3OC(=O)[C@H](OC(=O)/C=C(\C)C(C)(C)OC(C)=O)[C@@H]24 (stereo partly drawn) | 2 | 3 | 7 | -6 | x | x | x
CC1=Nc2ccccc2/C1=C/c1nc(-c2ccc(C)s2)oc1O | 11 | 13 | -2 | 166* | -11 | 179* | 170*
Cc1noc(/C=C/c2cccnc2)c1[N+](=O)[O-] | -1 | 4 | 3 | -2 | 3 | x | x
N#C/C(=C\c1ccc([N+](=O)[O-])o1)C(=O)Nc1ccc(F)cc1 | -12 | 12 | -13 | 39* | -10 | 42* | 55*
O=C(COC(=O)CNC(=O)c1ccccc1F)Nc1ccc2c(c1)OCCO2 | 2 | -3 | 8 | 55* | 3 | 4 | 6
COc1ccc(CN=Cc2[nH]c3ccc(Br)c(Cl)c3c2O)cc1 | -2 | 1 | 6 | 88* | -3 | 136* | 131*
CCCN(CCC)CC(O)Cn1cc(/C=C/C(=O)c2cccs2)c2ccccc21 (stereo not drawn) | -10 | 7 | -13 | 61* | -3 | 64* | 72*
CCN1CCN(C(=O)C2CCN(c3nnc(C)c4c(C)n(-c5ccc(C)cc5)nc34)CC2)CC1 | -8 | 7 | 11 | 2 | 2 | x | x
O=c1[nH]c(=S)[nH]c2c1C(c1ccc(Br)cc1)c1c([nH]c(=S)[nH]c1=O)O2 | 1 | 7 | -3 | 82* | -2 | 7 | 9
Cc1ccc(S(=O)(=O)Nc2cc(-c3ccccc3)nn2C)cc1Cl | 7 | 2 | 1 | 2 | x | x | x
Cc1ccc(/C=C(\C#N)C(=O)Nc2c(C)cccc2C)s1 | 2 | 4 | 0 | 30* | -1 | 41* | 53*
N=c1n(Cc2ccc(Cl)cc2)c2ccccc2n1CC(O)COc1ccccc1 (stereo not drawn) | -73 | 2 | 10 | 0 | 11 | x | x
N#C/C(=C\c1ccc(C#N)cc1)C(=O)c1ccccc1 | x | x | x | x | 3 | x | x
COc1cc(/C=C2\SC(=Nc3ccccc3OC)NC2=O)ccc1O | 1 | 16 | -10 | 14 | -13 | x | x
CCOC(=O)C(C)Sc1nc(-c2ccco2)cc(C(F)(F)F)c1C#N (stereo not drawn) | -13 | 2 | -24 | 26* | -2 | 14 | 20
Cc1ccc(N=C2NC(=O)/C(=C/c3cccs3)S2)cc1C | -10 | 7 | 10 | 30* | -3 | 46* | 59*
CC1=CC(C)(C)Nc2ccc(OC(=O)CN3C(=O)c4cccc5cccc(c45)C3=O)cc21 | -13 | 6 | -4 | -4 | -3 | x | x
CCc1ccc(/C=C/C(=O)c2cc(Br)ccc(=O)c2O)cc1 | -26 | -1 | -24 | 25* | 2 | 25* | 33*
CC(=O)Nc1ccc(S(=O)(=O)Nc2nc3ccccc3nc2Nc2ccc(O)c(C(=O)O)c2)cc1 | -1 | 3 | -5 | 43* | 5 | 24* | 33*
O=c1cc(O)c2sc3nc(-c4cccnc4)cc(C(F)(F)F)c3c2[nH]1 | -6 | 6 | 7 | 32* | 1 | 28* | 40*
SMILES | procasp3 activ | IDE inh | procasp7 counter | TPT1 inh | IDE cell activ | caTPT1 confirm | RNase T1 inh
O=C(CSC1=N/C(=C/c2ccco2)C(=O)N1c1ccc(OC(F)F)cc1)NC1CCS(=O)(=O)C1 (stereo not drawn) | -4 | 3 | 0 | 28* | -1 | 26* | 34*
CC(=O)Nc1ccc(S(=O)(=O)NCc2nc(-c3cccc(C)c3)no2)cc1 | -7 | -2 | -10 | 41* | 2 | 73* | 80*
CCC(=O)Nc1cc2c(cc1C(=O)c1ccccc1)OCCO2 | 6 | 3 | -3 | 0 | 3 | x | x
CCN(CC)c1ccc(/C=N/OCC(=O)Nc2cccc(C)c2)cc1 | -1 | 4 | 10 | 34* | 2 | 43* | 56*
O=C(O)c1ccc(N/N=C/C2=C(N3CCOCC3)C(=C\c3ccccc3)/CC2)cc1 | 1 | 4 | -10 | 101* | -5 | 119* | 124*
CCOc1ccc(N2C(=O)CNC2=S)cc1 | -3 | 0 | 11 | -1 | 5 | x | x
Cc1nnc(SCC(=O)c2ccc(C(C)C)cc2)s1 | 1 | -1 | 7 | 1 | 4 | x | x
c1ccc(-c2cc3c(ccc4nonc43)nn2)cc1 | 3 | -1 | -4 | 3 | -3 | x | x
O=C(Cc1ccc(Cl)cc1)NNC(=S)NC(=O)c1cccnc1 | -10 | 4 | -2 | 35* | 2 | 45* | 58*
Cc1ccc(C)c(Nc2c([N+](=O)[O-])c(=O)oc3ccccc23)c1 | 9 | 1 | 1 | 0 | -2 | x | x
CC(=O)Nc1ccc(SCC(=O)c2c(N)n(Cc3ccccc3)c(=O)n(C)c2=O)cc1 | -12 | 2 | -12 | 1 | 5 | x | x
CCOC(=O)c1c(NC(=O)COC(=O)Cc2ccccc2[N+](=O)[O-])sc(C(=O)N(C)C)c1C | 6 | 4 | -2 | 0 | -1 | x | x
CN(C)c1ccc(/C=C/c2nc3ccccc3c(=O)n2CCO)cc1 | -1 | 5 | -15 | 80* | -8 | 84* | 95*
CCCN(CCC)C(=O)c1cn(CC)c2ccc(S(=O)(=O)N3CCCCC3)cc2c1=O | 1 | 1 | -4 | 1 | 3 | x | x
NC(=O)c1cc[n+](CC2=C(C(=O)O)N3C(=O)[C@@H](NC(=O)C(c4ccccc4)S(=O)(=O)[O-])[C@H]3SC2)cc1 (stereo partly drawn) | -13 | -2 | -23 | 41* | -3 | 39* | 9
COc1ccc(/C=C2/SC(=S)N(CC(=O)O)C2=O)cc1OCc1ccc(Cl)cc1 | -9 | -4 | -20 | 2 | 3 | x | x
O=C(CSc1nc2ccccc2s1)c1cc2ccccc2o1 | -11 | 11 | -13 | 56* | -5 | 16 | 25*
CCOc1cccc(C(=O)Nc2ccc(N(CC)CC)cc2)c1 | -11 | -5 | -5 | -4 | 6 | x | x
ClCC1NCC(c2ccccc2Cl)c2c1[nH]c1ccccc21 (stereo not drawn) | -3 | -8 | -6 | 89* | 1 | 14 | 21
CN1CCc2nc(NC(=O)c3cccc(S(=O)(=O)N4CCc5ccccc54)c3)sc2C1 | -1 | 0 | -2 | 49* | 5 | 21 | 29*
CC1(c2ccc([N+](=O)[O-])cc2)NC(=O)N(CC(=O)Nc2cccnc2Cl)C1=O (stereo not drawn) | 1 | -6 | 8 | 4 | 9 | x | x
O=C(CN1C(=O)NC(c2ccccc2)(c2ccccc2)C1=O)N1CCOCC1 | -3 | 3 | 8 | x | 3 | x | x
